An excerpt weighted towards active compounds, which were near 1.2% of everything screened.
FN deposit inh = fibronectin deposition inhibition; inhibition, % at 12.6 µM; 350,000 compounds, 0.086% hits; AH1F fibroblasts, Alexa488-fibronectin deposition fluorescence, overnight;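 active means mean inhibition across replicates of 30% or more, regardless of how many single replicates reach that level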;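 further: positive control wells lacked labelled fibronectin entirely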
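Measured by – fluorescence 485/525 nm · System – AH1F fibroblast monolayer, labelled fibronectin deposition · Amount – 10000 cells per well · Buffer or medium – serum-reduced DMEM (2% serum) · Doses – single dose, pinned · Also added – fluorescent fibronectin at 24 nM final · Schedule – 1 h cell attachment, overnight exposure to compound and label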
APOBEC3A inh = inhibitors of human APOBEC3A DNA deaminase; inhibition, % at 20 µM; P31941; AID 493011; 330,000 compounds, 0.41% hits; recombinant A3A, FAM/TAMRA ssDNA deamination fluorescence;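 active means at least 40% inhibition at 20 µM here, with at most 30% in a related deaminase screen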;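 further: plate controls were A3A with DMSO for no effect and wells lacking A3A enzyme for full effect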
Target sequence (P31941 whole entry, looked up): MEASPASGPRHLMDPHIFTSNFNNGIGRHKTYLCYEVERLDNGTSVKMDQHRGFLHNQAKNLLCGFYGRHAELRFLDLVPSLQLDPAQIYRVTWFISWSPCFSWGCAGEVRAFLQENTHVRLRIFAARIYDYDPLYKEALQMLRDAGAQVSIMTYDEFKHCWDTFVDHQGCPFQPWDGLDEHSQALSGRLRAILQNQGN
ABHD5-PLIN5 inh = ABHD5-PLIN5 protein interaction inhibition; Q00G26+Q8WTS1; Split G. princeps luciferase complementation, luminescence, 4 h; inhibition, % at 4 µM; 360,000 compounds, 0.78% hits; AID 602281;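 active means inhibition above the mean inhibition across every tested compound plus 3 SD, cut at about 22% in these data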;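 further: 0% = DMSO only wells and the 100% control is not disclosed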
APOBEC3G inh = inhibitors of human APOBEC3G DNA deaminase; 330,000 compounds, 0.28% hits; Q9HC16; recombinant A3G, ssDNA deamination FAM/TAMRA fluorescence; inhibition, % at 20 µM;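 active means inhibition of at least 40% at 20 µM, with no more than 30% in the related APOBEC3A deaminase screen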;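 further: plate controls were DMSO wells with A3G for no effect and wells lacking A3G enzyme for full effect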
APOBEC3A confirm = APOBEC3A (human) deaminase inhibition, confirmed. recombinant A3A, ssDNA deaminase UDG fluorescence assay. shares compounds with APOBEC3A inh. 1,400 compounds, 63% hits. AID 493151. inhibition, % at 20 µM;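 active means inhibition reaching a set limit, 80% of the first screen's cutoff, at 20 µM in any replicate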;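 further: plate controls were DMSO wells with A3A for no effect and wells lacking A3A enzyme for full effect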
UDG A3A counter = counter-screen for APOBEC3A inhibitors: UDG; 1,000 tested, under 10 active; inhibition, % at 20 µM; AID 504714; UDG counterscreen, FAM/TAMRA uracil oligo fluorescence; shares compounds with APOBEC3A inh; call rule not given here
APOBEC3G confirm = confirmation of human APOBEC3G DNA deaminase inhibitors | recombinant A3G ssDNA deaminase, UDG/FAM-TAMRA fluorescence | 890 compounds, 72% hits | shares compounds with APOBEC3G inh | inhibition, % at 20 µM;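 active means inhibition reaching a set limit in any replicate at 20 µM, the limit being 80% of the first screen's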
UDG ctr A3G = E. coli UDG inhibition in APOBEC3G counter-screen | shares compounds with APOBEC3G inh | UDG counterscreen, FAM/TAMRA oligo fluorescence | inhibition, % at 20 µM | 710 tested, under 10 active | AID 504715;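 active means compounds giving 40% or more inhibition at 20 µM in any one of the three replicates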;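 further: plate controls were DMSO wells with UDG and oligo for no effect and DMSO wells lacking both for full effect; inhibitors lower the FAM signal released by uracil excision and alkaline cleavage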
ABHD5 PLIN5 conf = ABHD5-PLIN5 interaction inhibition, confirmed; biochemical ABHD5-PLIN5 interaction, luminescence; shares compounds with ABHD5-PLIN5 inh; 2,200 compounds, 67% hits; inhibition, % at 4 µM; AID 651612; in the data active means inhibition above about 23%;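 further: 0% = DMSO vehicle wells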
HNF4 split-luc = active in HNF4 split-luciferase counter-screen for ABHD5-PLIN5 inhibitors; shares compounds with ABHD5-PLIN5 inh; HNF4 dimerization, luminescence, biochemical; inhibition, % at 4 µM; 2,200 compounds, 77% hits;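 active means mean inhibition across replicate wells exceeding the computed hit threshold, cut at about 13% in these data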;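 further: light from luciferase halves that rejoin when HNF4 fusion proteins dimerize; 0% = DMSO only wells and the 100% control is not given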
Target sequence (P41235 whole entry, looked up, the tested form may be a part): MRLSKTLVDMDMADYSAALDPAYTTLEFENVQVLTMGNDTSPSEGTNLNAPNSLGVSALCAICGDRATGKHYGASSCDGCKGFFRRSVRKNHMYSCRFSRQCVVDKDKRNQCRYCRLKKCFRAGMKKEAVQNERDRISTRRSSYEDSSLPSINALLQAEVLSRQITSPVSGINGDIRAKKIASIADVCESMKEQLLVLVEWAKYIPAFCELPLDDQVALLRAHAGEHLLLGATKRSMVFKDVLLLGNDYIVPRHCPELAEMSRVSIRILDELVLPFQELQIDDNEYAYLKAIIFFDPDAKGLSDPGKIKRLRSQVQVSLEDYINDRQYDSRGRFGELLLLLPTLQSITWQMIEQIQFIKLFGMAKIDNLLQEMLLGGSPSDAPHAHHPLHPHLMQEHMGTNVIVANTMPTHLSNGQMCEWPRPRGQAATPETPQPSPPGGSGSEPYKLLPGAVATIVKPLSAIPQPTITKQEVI
Active calls of the source: *; . = no result given.

SMILES	FN deposit inh	APOBEC3A inh	ABHD5-PLIN5 inh	APOBEC3G inh	APOBEC3G confirm	UDG ctr A3G	others
c1ccc(-c2nn3c(Cn4nnc5ccccc54)nnc3s2)cc1	.	1.4	-2.2	45.5*	41.3*	-4.3
O=[N+]([O-])c1ccc(N2CCN(C(=S)c3cccc([N+](=O)[O-])c3)CC2)cc1	-1.4	1.3	-4.6	65.7*	69.9*	-1.8
CC(/C=N/n1c(-c2cc(C)[nH]n2)n[nH]c1=S)=C\c1ccccc1	4.0	2.0	2.9	44.4*	25.9	.
c1ccc(N(c2ccccc2)c2nc(-n3ccnc3)nc(-n3ccnc3)n2)cc1	.	0.0	3.1	0.8	.	.
O=C(NC(=S)NNC(=O)c1ccccc1[N+](=O)[O-])c1ccccc1	.	-3.7	-5.5	45.8*	31.0*	2.7
CCCCn1c(N)c(-c2nc3ccccc3o2)c2c([N+](=O)[O-])nn(CC)c(=O)c21	-1.1	2.4	-4.1	-6.7	.	.
O=C(Nc1nnc(-c2ccco2)s1)C1CCCCC1	.	-1.6	5.3	56.5*	-3.3	1.1
O=C(/C=C/c1ccccc1)c1cc(Br)ccc(=O)c1O	.	41.2*	43.9*	16.6	.	.	APOBEC3A confirm=40.4*;ABHD5 PLIN5 conf=76.2*;HNF4 split-luc=67.8*
CCC(=O)NC(=S)NNC(=O)c1ccccc1[N+](=O)[O-]	6.7	-5.4	-0.6	61.3*	1.6	-5.3
CCC(=O)N1CC2(C1)[C@H](c1ccccc1)[C@@H](CO)N2CC1CC1	-6.0	.	.	.	.	.
CC(/C=N/n1c(-c2n[nH]c3c2CCC3)n[nH]c1=S)=C\c1ccco1	11.7	14.6	-11.9	55.2*	67.9*	-2.7
Cc1ccc(-c2ccc3c(c2)O[C@H](CN(C)C(=O)Nc2ccc(F)cc2)[C@H](C)CN([C@H](C)CO)S3(=O)=O)cc1	2.0	.	.	.	.	.
C/C=C/c1ccc2c(c1)O[C@@H](CN(C)C(=O)CN(C)C)[C@@H](C)CN([C@@H](C)CO)S2(=O)=O	5.4	.	.	.	.	.
COC(=O)[C@@]1(Cc2ccc(F)cc2)[C@H]2c3cc(C(=O)N(C)C)n(CCc4ccccn4)c3C[C@H]2CN1C(=O)c1ccccc1	8.8	-1.4	.	-6.9	.	.
N#C[C@@H]1[C@@H](c2ccc(-c3ccncc3)cc2)[C@@H](CO)N1C(=O)CN1CCOCC1	-4.7	.	.	.	.	.
C/C(=N\NC(=O)c1cccc(N/N=C(\C)c2ccco2)c1)c1ccco1	1.4	.	3.3	.	.	.
CCOCCCn1c(=NC(=O)c2cccnc2)c(C(=O)OCC)cc2c(=O)n3ccccc3nc21	3.0	10.5	2.6	65.3*	57.8*	-0.5
COc1ccc(OC)c(NC(=O)CN2C(=O)NC3(CCCc4ccccc43)C2=O)c1 (configuration not stated)	-1.6	-1.2	7.7	-0.9	.	.
CC(/C=N/n1c(-c2cccnc2)n[nH]c1=S)=C\c1ccco1	1.5	14.7	.	70.8*	69.9*	-1.7
COc1ccc2c3c(n(C)c2c1)[C@H](CO)N(S(C)(=O)=O)CC31CCN(Cc2nccs2)CC1	-1.5	.	.	.	.	.
CC[n+]1c(C)cc(C)n1-c1ccccc1	4.0	93.2*	-1.7	14.4	.	.	APOBEC3A confirm=75.3*;UDG A3A counter=2.9
CCN(CC(=O)NCC(=O)Nc1ccc(Br)cc1C)Cc1ccccc1	7.9	40.1*	-5.9	-7.5	.	.	APOBEC3A confirm=8.0;UDG A3A counter=5.0
COC(=O)c1ccc2c(c1)C(C)(C)C(/C=C/c1ccc(OC)c(OC)c1OC)=[N+]2C	.	94.8*	47.0*	24.1	.	.	APOBEC3A confirm=82.8*;UDG A3A counter=2.1;ABHD5 PLIN5 conf=101.3*;HNF4 split-luc=101.1*
COc1ccc(OC)c(N=c2ssnc2Cl)c1	.	0.8	13.8	74.2*	69.2*	-3.9
COc1ccc(C2(CNC(=O)c3cc(OC)c(OC)c(OC)c3)CCCC2)cc1OC	-13.8	.	7.5	.	.	.
SMILES	FN deposit inh	APOBEC3A inh	ABHD5-PLIN5 inh	APOBEC3G inh	APOBEC3G confirm	UDG ctr A3G	others
O=C(Nc1ccc2c(c1)[C@H]1C[C@@H](CC(=O)N3CCc4ccccc4C3)O[C@H](CO)[C@H]1O2)c1ccc2c(c1)OCO2	-2.7	.	.	.	.	.
COc1ccc(/C=N/n2c(-c3cc(C)[nH]n3)n[nH]c2=S)cc1OC	5.2	-1.2	-4.7	42.6*	62.8*	0.1
O=C(CCCCCn1c(=S)[nH]c2ccc(N3CCOCC3)cc2c1=O)NCc1ccc(Cl)cc1	-5.5	-1.4	-5.4	-2.9	.	.
CCOC(=O)c1c(NC(=O)CCC(=O)O)sc2c1CCCCC2	7.0	0.7	5.9	40.4*	23.5	.
CSCCC(c1nc2ccccc2[nH]1)n1c(=O)c(-c2cccnc2)nc2ccccc21 (configuration not stated)	10.8	.	5.7	.	.	.
COc1ccc(-c2nc3ccccc3c(=O)n2NC(=S)N(C)C)cc1	-10.2	-1.5	2.5	52.5*	64.1*	5.3
CCC(C)(C)c1nnc(NC(=O)C2CCN(C(=O)c3ccco3)CC2)s1	1.9	3.4	-5.0	67.3*	80.5*	-2.3
COc1ccc(/C=N/n2c(-c3cc(C)[nH]n3)n[nH]c2=S)cc1	2.2	-5.8	-8.2	46.2*	90.7*	-3.3
COc1ccccc1S(=O)(=O)N1CC[C@@H]2[C@H]1c1cc(-c3cccc(C#N)c3)ccc1N[C@@H]2CO	9.6	.	.	.	.	.
Cc1ccc(C)c(OCC(O)CN2CCC(CN3C(=O)c4cccc5cccc(c45)C3=O)CC2)c1 (configuration not stated)	-0.6	3.2	8.6	-4.1	.	.
CCC(=O)N1[C@H](CO)[C@H](c2ccc(C3=CCCC3)cc2)[C@@H]1CN(C)C(C)=O	-17.6	.	.	.	.	.
O=C(NN1C(=O)C2CC=C(Cl)CC2C1=O)c1ccncc1 (configuration not stated)	-8.3	29.4	1.8	40.1*	40.5*	-4.5
CC(C)NC(=O)N(C)C[C@@H]1Oc2ncccc2C(=O)N(C)C[C@H]1C	0.2	.	.	.	.	.
CC(=O)N(c1ccc2oc(=O)sc2c1)S(=O)(=O)c1cccs1	5.4	-1.6	8.9	-2.3	.	.
CC1(C)O[C@@H]2[C@H](O1)[C@@H](COS(=O)(=O)O)O[C@H]2n1c(=S)[nH]c2c(=O)[nH]c(N)nc21	-1.9	-2.2	-3.6	48.8*	73.5*	-2.0
O=C(/C=C\c1ccc(-c2ccccc2)o1)c1ccccc1	-2.3	48.0*	38.0*	11.8	.	.	APOBEC3A confirm=11.1*;UDG A3A counter=-2.7;ABHD5 PLIN5 conf=67.5*;HNF4 split-luc=90.3*
